Measured values taken from ChEMBL document CHEMBL2429814 (J Med Chem, 2013).
Calls of active or inactive are those of the source. The calls are words filed in the database; no cut-off is given here.

What was measured:
[1] = target: Metabotropic glutamate receptor 5 (Homo sapiens, UniProt P41594); assay: Positive allosteric modulation of mGluR5 (unknown origin) at 10 uM relative to glutamate
Outline: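 HEK293 cells stably expressing rat mGlu5 (low receptor expression line) were plated overnight at 37°C/5% CO2 and loaded with Fluo-4AM for 50 min at 37°C in HBSS with 20 mM HEPES and 2.5 mM probenecid, pH 7.4. PAM (10 µM) or vehicle was added, then a glutamate concentration-response curve 140 s later. Read-out was calcium fluorescence, reported as glutamate fold-shift, three independent runs in triplicate.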

[2] = target: T1, Metabotropic glutamate receptor 5 (Rattus norvegicus, UniProt P31424); assay: Agonist activity at mGlu5R in SC-CA1 synapse of Sprague-Dawley rat hippocampus assessed as induction of long-term depression at 10 uM measured 55 mins post compound washout; format: tissue-based
Outline: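 Male Sprague-Dawley rats aged 30–40 days; hippocampal slices at 30–32°C. Bipolar stimulation of Schaffer collaterals near the CA3-CA1 border, recording in CA1 stratum radiatum, baseline intensity 50–60% of maximum. Compound in DMSO, bath-perfused. fEPSP slopes averaged over three sequential responses and normalized to the pre-drug baseline.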

[3] = target: T1, Metabotropic glutamate receptor 5; assay: Agonist activity at mGlu5R in CA3 pyramidal neurons Sprague-Dawley rat hippocampus assessed as effect on intervent interval relative to control; format: tissue-based
Outline: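 Male Sprague-Dawley rats aged 24–30 days; hippocampal slices equilibrated 5–10 min at 30–32°C in a submersion chamber. Recording electrode in the CA3 pyramidal cell body layer. Compound diluted in DMSO and bath-perfused. Spontaneous epileptiform events recorded as field potentials, with inter-event interval normalized to baseline.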

[4] = target: Metabotropic glutamate receptor 8 (Rattus norvegicus) (UniProt P70579); assay: Potentiation of rat mGluR8 receptor stably expressed in HEK293-GIRK cells assessed as fold shift in glutamate concentration response curve at 10 uM by C2+ mobilization assay relative to control; format: cell-based; settings: in the assay text read “thallium flux assay” for “C2+ mobilization assay”
Outline: (§1)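 HEK293-GIRK cells expressing the rat mGlu subtype were plated at 15,000 cells/well. Compound at 10 µM, or vehicle, was added, then 140 s later a concentration-response curve of glutamate (L-AP4 for mGlu7) in thallium buffer containing 12 mM thallium sulfate. Thallium flux through GIRK channels was read by fluorescence, and the fold shift of the agonist curve was derived.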

[5] = target: Metabotropic glutamate receptor 4 (Rattus norvegicus) (UniProt P31423); assay: Potentiation of rat mGluR4 receptor stably expressed in HEK293-GIRK cells assessed as fold shift in glutamate concentration response curve at 10 uM by C2+ mobilization assay relative to control; format: cell-based; settings: in the assay text read “thallium flux assay” for “C2+ mobilization assay”; outline: as §1
[6] = target: Metabotropic glutamate receptor 1 (Rattus norvegicus) (UniProt P23385); assay: Potentiation of rat mGluR1 receptor stably expressed in HEK293 cells assessed as fold shift in glutamate concentration response curve at 10 uM by […] mobilization assay relative to control; format: cell-based
Outline: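 HEK293 cells stably expressing rat mGlu1 were plated at 20,000 cells/well and loaded with Fluo-4AM. Compound at 10 µM final, or vehicle, was added, then a glutamate concentration-response curve 140 s later. Calcium flux was measured as fluorescence increase, and the fold shift of the glutamate curve was derived.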

[7] = target: Metabotropic glutamate receptor 2 (Rattus norvegicus) (UniProt P31421); assay: Potentiation of rat mGluR2 receptor stably expressed in HEK293-GIRK cells assessed as fold shift in glutamate concentration response curve at 10 uM by C2+ mobilization assay relative to control; format: cell-based; settings: in the assay text read “thallium flux assay” for “C2+ mobilization assay”; outline: as §1
[8] = target: Metabotropic glutamate receptor 6 (Rattus norvegicus) (UniProt P35349); assay: Potentiation of rat mGluR6 receptor stably expressed in HEK293-GIRK cells assessed as fold shift in glutamate concentration response curve at 10 uM by C2+ mobilization assay relative to control; format: cell-based; settings: in the assay text read “thallium flux assay” for “C2+ mobilization assay”; outline: as §1
[9] = Agonist activity at rat mGluR5 T780A mutant stably expressed in HEK293 cells assessed as increase in intracellular calcium level at 1 to 100 uM by Fluo-4AM dye-based fluorescence assay; format: cell-based; settings: hek293, 100 µM
[10] = Agonist activity at rat mGluR5 S808A mutant stably expressed in HEK293 cells assessed as increase in intracellular calcium level at 1 to 100 uM by Fluo-4AM dye-based fluorescence assay; format: cell-based; settings: hek293, 100 µM
[11] = target: Cytochrome P450 2D6 (Homo sapiens, UniProt P10635); assay: Inhibition of human CYP2D6; format: ADME
Outline: (§2)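 Inhibition of individual human CYP isoforms (2C9, 2D6, 3A4) measured in human liver microsomes; IC50 values reported.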

[12] = target: Cytochrome P450 2C9 (Homo sapiens, UniProt P11712); assay: Inhibition of human CYP2C9; format: ADME; outline: as §2
[13] = target: Metabotropic glutamate receptor 7 (Rattus norvegicus) (UniProt P35400); assay: Potentiation of rat mGluR7 receptor stably expressed in HEK293-GIRK cells assessed as fold shift in […] concentration response curve at 10 uM by […] relative to control; format: cell-based; outline: as §1
[14] = test system: Plasma; assay: Fraction unbound in rat plasma by equilibrium dialysis method; format: ADME, cell-free
Outline: (§3)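 Plasma protein binding measured by equilibrium dialysis in human or rat plasma; reported as percent unbound.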

[15] = test system: Brain; assay: Fraction unbound in rat brain; format: ADME, tissue-based
Outline: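 Binding to rat brain homogenate used to derive fraction unbound in brain.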

[16] = target: T1, Metabotropic glutamate receptor 5; assay: Agonist activity at mGlu5R in CA3 pyramidal neurons Sprague-Dawley rat hippocampus assessed as effect on amplitude relative to control; format: tissue-based
[17] = test system: Plasma; assay: Fraction unbound in human plasma by equilibrium dialysis method; format: ADME, cell-free; outline: as §3
[18] = target: Metabotropic glutamate receptor 5 (Rattus norvegicus) (UniProt P31424); assay: Positive allosteric modulation of rat mGluR5 stably expressed in HEK293 cells assessed as increase in intracellular calcium level by Fluo-4AM dye-based fluorescence assay relative to glutamate; format: functional, cell-based
[19] = target: Metabotropic glutamate receptor 3 (Rattus norvegicus) (UniProt P31422); assay: Potentiation of rat mGluR3 receptor stably expressed in HEK293-GIRK cells assessed as fold shift in glutamate concentration response curve at 10 uM by C2+ mobilization assay relative to control; format: cell-based; settings: in the assay text read “thallium flux assay” for “C2+ mobilization assay”; outline: as §1
[20] = target: T2, Cytochrome P450 1A2 (Homo sapiens, UniProt P05177); assay: Inhibition of human CYP1A2; format: ADME
T2 sequence (P05177 whole entry): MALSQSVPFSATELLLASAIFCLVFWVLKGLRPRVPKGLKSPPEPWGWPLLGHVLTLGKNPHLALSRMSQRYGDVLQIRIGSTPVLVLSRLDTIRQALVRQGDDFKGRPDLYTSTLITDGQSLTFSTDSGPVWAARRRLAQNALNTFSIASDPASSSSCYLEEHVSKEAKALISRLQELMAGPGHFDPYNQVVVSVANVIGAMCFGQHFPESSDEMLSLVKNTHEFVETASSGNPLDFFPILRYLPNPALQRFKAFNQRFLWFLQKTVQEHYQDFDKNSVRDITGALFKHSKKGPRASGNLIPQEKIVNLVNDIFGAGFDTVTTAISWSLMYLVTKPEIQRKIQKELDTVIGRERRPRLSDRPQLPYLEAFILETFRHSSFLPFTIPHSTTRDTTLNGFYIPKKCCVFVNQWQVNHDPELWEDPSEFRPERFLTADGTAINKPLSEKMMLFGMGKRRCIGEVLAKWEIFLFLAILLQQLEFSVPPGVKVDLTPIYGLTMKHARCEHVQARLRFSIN
Outline: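 Inhibition of the human CYP1A2 isoform measured in human liver microsomes; reported as IC50.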

[21] = Protein binding in (unknown origin) plasma; format: ADME, cell-free; settings: read-out: PPB (converted)
[22] = Ratio of drug level in brain to plasma in (unknown origin); format: ADME, cell-free; settings: brain and plasma; read-out: BPR
[23] = target: T1, Metabotropic glutamate receptor 5; assay: Positive allosteric modulation of rat mGluR5 stably expressed in CHO cells assessed as calcium mobilization; format: functional, cell-based
[24] = target: T1, Metabotropic glutamate receptor 5; assay: Positive allosteric modulation of rat mGluR5
[25] = target: Metabotropic glutamate receptor 5 (Rattus norvegicus) (UniProt P31424); assay: Antagonist activity at rat mGluR5 stably expressed in HEK293 cells assessed as inhibition of glutamate-induced intracellular calcium level by Fluo-4AM dye-based fluorescence assay relative to control; format: functional, cell-based; settings: concentration not given here
[26] = target: T1, Metabotropic glutamate receptor 5; assay: Antagonist activity at rat mGluR5 stably expressed in HEK293 cells assessed as inhibition of glutamate-induced intracellular calcium level by Fluo-4AM dye-based fluorescence assay; format: functional, cell-based
[27] = Plasma protein binding in human; format: ADME, cell-free
Outline: (§4)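 Fraction unbound measured by equilibrium dialysis in human or rat plasma.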

[28] = Plasma protein binding in rat; format: ADME, cell-free; outline: as §4
[29] = target: T1, Metabotropic glutamate receptor 5; assay: Agonist activity at rat mGluR5 stably expressed in HEK293 cells assessed as increase in intracellular calcium level by Fluo-4AM dye-based fluorescence assay; format: cell-based; settings: read-out: EC50
Outline: (§5)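 HEK293 cells stably expressing rat mGlu5 (low receptor density line), 15,000 cells/well, grown overnight at 37°C/5% CO2. Loaded with Fluo-4AM for 50 min at 37°C in HBSS with 20 mM HEPES, 2.5 mM probenecid, pH 7.4. Triple add: compound, then EC20 glutamate 140 s later, then EC80 glutamate 60 s later. Calcium fluorescence read over time. Values are means of ≥3 independent experiments run in duplicate or triplicate.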

[30] = target: T1, Metabotropic glutamate receptor 5; assay: Agonist activity at rat mGluR5 stably expressed in HEK293 cells assessed as increase in intracellular calcium level by Fluo-4AM dye-based fluorescence assay relative to glutamate; format: cell-based; settings: read-out: Efficacy
Outline: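 HEK293 cells stably expressing rat mGlu5 (low receptor density), 15,000 cells/well, grown overnight, then loaded with Fluo-4AM for 50 min at 37°C in HBSS/20 mM HEPES/2.5 mM probenecid, pH 7.4. Triple-add protocol: compound, then glutamate EC20 140 s later, then EC80 60 s later. Fluorescence read over time. At least three independent runs in duplicate or triplicate; response given as % of glutamate maximum.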

[31] = target: T1, Metabotropic glutamate receptor 5; assay: Positive allosteric modulation of rat mGluR5 stably expressed in HEK293 cells assessed as increase in intracellular calcium level by Fluo-4AM dye-based fluorescence assay; format: functional, cell-based; outline: as §5
[32] = Agonist activity at rat mGluR5 W784A mutant stably expressed in HEK293 cells assessed as increase in intracellular calcium level at 1 to 100 uM by Fluo-4AM dye-based fluorescence assay; format: cell-based; settings: hek293, 100 µM
[33] = target: Metabotropic glutamate receptor 5 (Rattus norvegicus) (UniProt P31424); assay: Potentiation of rat mGluR5 receptor stably expressed in HEK293 cells assessed as fold shift in glutamate concentration response curve at 10 uM relative to control; format: cell-based
Outline: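 HEK293 cells stably expressing rat mGlu5 were loaded with Fluo-4AM. Compound at 10 µM, or vehicle, was added, and a glutamate concentration-response curve followed 140 s later. The fold leftward shift of the glutamate curve was read from calcium fluorescence. Values are means of three independent experiments in triplicate.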

T1 sequence (P31424 whole entry, the tested form may be a part): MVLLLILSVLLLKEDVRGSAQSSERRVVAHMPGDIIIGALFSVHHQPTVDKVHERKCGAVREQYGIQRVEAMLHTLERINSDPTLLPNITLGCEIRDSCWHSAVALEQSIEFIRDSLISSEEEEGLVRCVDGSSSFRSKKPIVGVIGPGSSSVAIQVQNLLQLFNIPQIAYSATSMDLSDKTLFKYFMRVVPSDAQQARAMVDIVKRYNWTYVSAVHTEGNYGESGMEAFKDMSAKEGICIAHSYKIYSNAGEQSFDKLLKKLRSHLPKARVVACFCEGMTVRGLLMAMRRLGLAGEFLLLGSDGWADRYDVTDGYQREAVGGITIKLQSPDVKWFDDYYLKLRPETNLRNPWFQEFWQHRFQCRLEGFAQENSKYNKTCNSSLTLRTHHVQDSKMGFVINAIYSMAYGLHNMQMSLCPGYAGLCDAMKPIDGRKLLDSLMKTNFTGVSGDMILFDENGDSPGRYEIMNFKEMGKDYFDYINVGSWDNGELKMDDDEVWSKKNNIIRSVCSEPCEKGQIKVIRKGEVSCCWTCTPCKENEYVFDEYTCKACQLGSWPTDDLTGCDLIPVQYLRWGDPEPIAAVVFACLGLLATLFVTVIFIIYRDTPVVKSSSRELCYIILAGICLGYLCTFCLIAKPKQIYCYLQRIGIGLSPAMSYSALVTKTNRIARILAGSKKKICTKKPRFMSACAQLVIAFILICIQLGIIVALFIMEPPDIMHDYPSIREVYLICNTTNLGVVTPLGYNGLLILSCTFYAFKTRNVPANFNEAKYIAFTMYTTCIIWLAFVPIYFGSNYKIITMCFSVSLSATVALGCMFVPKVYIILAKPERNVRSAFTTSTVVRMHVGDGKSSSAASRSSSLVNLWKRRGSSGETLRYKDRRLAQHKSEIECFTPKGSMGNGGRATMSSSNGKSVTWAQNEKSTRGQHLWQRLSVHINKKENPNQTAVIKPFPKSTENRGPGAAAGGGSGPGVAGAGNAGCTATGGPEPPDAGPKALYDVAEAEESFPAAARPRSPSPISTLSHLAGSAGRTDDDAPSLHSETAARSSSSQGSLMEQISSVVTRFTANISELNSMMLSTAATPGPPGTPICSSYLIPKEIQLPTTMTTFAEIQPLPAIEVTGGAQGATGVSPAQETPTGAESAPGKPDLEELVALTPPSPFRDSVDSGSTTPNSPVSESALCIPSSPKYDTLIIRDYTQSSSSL
Sequence of Metabotropic glutamate receptor 5 (Rattus norvegicus) (P31424 21-1203 limits assumed): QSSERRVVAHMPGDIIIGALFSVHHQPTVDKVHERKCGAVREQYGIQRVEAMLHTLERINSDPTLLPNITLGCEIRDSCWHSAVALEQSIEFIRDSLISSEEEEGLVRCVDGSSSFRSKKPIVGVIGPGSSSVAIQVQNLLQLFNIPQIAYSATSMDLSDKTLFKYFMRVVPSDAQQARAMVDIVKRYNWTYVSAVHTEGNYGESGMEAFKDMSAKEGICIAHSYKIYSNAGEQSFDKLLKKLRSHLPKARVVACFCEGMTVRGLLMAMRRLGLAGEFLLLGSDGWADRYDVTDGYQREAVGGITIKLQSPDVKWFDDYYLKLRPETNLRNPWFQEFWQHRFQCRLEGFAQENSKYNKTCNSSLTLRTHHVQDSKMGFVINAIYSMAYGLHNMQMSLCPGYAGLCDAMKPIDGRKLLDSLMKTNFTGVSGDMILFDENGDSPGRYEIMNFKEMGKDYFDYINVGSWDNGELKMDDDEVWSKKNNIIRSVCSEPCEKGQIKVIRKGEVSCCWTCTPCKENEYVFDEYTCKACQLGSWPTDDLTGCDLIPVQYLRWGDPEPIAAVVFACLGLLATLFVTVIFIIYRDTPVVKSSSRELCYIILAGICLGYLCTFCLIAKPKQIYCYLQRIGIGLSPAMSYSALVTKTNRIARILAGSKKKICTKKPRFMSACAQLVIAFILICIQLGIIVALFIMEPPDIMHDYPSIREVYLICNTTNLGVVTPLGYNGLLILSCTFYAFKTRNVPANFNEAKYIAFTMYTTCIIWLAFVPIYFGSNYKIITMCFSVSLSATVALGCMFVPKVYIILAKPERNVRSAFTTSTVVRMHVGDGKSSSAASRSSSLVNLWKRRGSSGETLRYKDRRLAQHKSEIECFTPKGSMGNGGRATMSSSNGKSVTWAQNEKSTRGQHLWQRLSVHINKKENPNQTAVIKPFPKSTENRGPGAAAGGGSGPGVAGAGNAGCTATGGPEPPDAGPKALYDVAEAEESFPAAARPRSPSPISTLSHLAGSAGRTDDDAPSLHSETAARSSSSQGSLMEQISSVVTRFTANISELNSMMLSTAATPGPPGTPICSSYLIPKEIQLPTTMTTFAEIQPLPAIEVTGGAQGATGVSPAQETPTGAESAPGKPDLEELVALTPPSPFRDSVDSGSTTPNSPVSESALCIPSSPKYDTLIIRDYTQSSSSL
Sequence of Metabotropic glutamate receptor 5 (Homo sapiens, UniProt P41594) (P41594 21-1212 limits assumed): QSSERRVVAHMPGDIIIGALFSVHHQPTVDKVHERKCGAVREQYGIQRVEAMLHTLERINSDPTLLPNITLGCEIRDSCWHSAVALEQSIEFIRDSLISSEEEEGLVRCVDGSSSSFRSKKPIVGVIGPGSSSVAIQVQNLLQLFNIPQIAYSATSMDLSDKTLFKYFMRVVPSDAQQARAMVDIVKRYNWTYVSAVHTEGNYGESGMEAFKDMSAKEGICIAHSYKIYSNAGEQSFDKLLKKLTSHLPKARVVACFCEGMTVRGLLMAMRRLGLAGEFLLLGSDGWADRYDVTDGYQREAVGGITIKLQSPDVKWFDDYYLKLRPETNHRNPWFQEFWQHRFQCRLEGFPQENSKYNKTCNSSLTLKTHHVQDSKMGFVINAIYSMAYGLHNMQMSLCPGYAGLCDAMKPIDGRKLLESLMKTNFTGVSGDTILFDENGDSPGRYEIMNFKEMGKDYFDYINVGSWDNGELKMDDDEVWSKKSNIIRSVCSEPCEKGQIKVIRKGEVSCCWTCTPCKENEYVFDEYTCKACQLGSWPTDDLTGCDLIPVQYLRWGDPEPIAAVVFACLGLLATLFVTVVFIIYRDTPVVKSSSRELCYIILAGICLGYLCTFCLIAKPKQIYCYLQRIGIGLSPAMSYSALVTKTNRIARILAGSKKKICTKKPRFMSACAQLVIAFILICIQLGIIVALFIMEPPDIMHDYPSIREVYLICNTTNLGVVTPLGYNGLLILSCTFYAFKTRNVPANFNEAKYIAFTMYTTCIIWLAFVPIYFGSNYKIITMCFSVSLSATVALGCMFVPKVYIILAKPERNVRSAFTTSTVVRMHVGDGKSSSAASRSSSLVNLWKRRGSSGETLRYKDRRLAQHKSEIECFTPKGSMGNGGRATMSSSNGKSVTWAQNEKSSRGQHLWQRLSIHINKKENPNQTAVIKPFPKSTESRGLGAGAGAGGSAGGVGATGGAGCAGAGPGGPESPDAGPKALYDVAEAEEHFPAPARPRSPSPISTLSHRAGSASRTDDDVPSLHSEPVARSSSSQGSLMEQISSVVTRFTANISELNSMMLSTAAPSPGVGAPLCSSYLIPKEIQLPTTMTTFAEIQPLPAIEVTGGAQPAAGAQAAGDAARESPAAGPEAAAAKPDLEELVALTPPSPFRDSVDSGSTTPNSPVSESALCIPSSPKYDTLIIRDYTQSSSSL
Sequence of Metabotropic glutamate receptor 4 (Rattus norvegicus) (P31423 whole entry): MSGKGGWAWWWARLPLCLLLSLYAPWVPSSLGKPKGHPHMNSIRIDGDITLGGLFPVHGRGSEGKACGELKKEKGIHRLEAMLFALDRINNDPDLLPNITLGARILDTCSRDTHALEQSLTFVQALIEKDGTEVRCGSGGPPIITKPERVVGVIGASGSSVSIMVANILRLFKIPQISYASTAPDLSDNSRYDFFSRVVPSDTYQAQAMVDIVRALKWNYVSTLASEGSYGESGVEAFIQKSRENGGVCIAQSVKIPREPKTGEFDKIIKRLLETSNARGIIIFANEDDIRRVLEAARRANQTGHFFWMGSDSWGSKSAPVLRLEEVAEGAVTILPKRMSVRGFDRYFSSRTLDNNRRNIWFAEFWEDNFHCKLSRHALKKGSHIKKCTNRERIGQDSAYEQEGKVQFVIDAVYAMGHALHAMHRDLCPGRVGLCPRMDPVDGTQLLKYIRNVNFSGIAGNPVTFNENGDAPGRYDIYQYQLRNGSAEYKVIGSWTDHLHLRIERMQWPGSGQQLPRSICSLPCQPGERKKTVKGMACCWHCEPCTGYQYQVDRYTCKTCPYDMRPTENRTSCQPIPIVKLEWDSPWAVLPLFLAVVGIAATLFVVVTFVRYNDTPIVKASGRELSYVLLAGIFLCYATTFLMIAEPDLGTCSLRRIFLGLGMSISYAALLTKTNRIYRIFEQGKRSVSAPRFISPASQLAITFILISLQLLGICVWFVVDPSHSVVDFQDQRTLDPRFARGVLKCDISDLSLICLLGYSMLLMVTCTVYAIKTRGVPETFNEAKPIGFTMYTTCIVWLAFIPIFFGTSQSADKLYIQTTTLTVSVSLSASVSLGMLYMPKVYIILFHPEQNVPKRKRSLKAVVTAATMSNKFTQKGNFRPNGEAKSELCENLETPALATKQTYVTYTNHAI
Sequence of Cytochrome P450 2D6 (P10635 whole entry, canonical isoform): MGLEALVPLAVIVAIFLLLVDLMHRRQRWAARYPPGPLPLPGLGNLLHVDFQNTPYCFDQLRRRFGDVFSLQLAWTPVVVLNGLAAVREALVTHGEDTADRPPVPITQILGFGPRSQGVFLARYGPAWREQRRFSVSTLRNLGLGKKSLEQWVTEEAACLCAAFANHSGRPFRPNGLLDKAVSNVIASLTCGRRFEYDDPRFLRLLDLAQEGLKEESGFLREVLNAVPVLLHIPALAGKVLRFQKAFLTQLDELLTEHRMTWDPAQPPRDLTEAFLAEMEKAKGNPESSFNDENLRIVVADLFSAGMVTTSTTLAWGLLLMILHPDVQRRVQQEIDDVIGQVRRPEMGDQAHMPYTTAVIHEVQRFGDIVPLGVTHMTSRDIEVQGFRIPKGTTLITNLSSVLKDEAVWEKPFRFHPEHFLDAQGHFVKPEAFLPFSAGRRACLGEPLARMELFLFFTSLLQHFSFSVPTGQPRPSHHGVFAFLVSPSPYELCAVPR

Q: For O=C1c2ccc(F)cc2CCC2CC[C@@H](c3noc(-c4ccc(F)cn4)n3)CN12 (stereo partly specified), which fold change (FC) [1] is on record?
A: 6

Q: For CC1(NC(=O)c2ccc(C#Cc3cccc(F)c3)cn2)COC1, which Activity [2] is on record?
A: 100.3%

Q: What about the Activity [3] of the same compound?
A: 127.9%

Q: What about the Activity [4] of the same compound?
A: inactive

Q: And the Activity [5]?
A: inactive

Q: What about the Activity [6] of the same compound?
A: inactive

Q: What about the Activity [7] of the same compound?
A: inactive

Q: What about the Activity [8] of the same compound?
A: inactive

Q: And the Activity [9]?
A: Not Active

Q: And the Activity [10]?
A: Active

Q: What about the IC50 [11] of the same compound?
A: > 30000 nM

Q: What about the IC50 [12] of the same compound?
A: > 30000 nM

Q: What about the Activity [13] of the same compound?
A: inactive

Q: And the Fu [14]?
A: 3.6%

Q: What about the Fu [15] of the same compound?
A: 1.6%

Q: And the Activity [16]?
A: 101.2%

Q: And the Fu [17]?
A: 3.5%

Q: And the Efficacy [18]?
A: 45.5%

Q: And the Activity [19]?
A: inactive

Q: What about the IC50 [20] of the same compound?
A: 5300 nM

Q: Which results are given for O=C(NC1CCC1)c1ccc(C#Cc2cccc(F)c2)nc1?
A: fraction unbound [21]: 0.011; Kp [22]: 0.13; EC50 [23]: 39 nM

Q: Which EC50 [24] does the source give for O=C(N[C@H]1C[C@H](O)C1)c1ccc(C#Cc2cccc(F)c2)cn1 here?
A: 17 nM

Q: Which inhibition [25] does the source give for CC1(NC(=O)c2ccc(C#Cc3ccccn3)cn2)COC1 here?
A: 16.7%

Q: And the IC50 [26]?
A: 731 nM

Q: For C[C@@H]1CC[C@H](c2noc(-c3ccc(F)cn3)n2)CN1C(=O)c1ccccc1, which fold change (FC) [1] is on record?
A: 11

Q: Which results are given for C[C@@H](NC(=O)c1ccc(C#Cc2cccc(F)c2)cn1)C(C)(C)O?
A: Activity [9]: Not Active; fraction unbound [27]: 0.027; EC50 [24]: 1.5 nM; fraction unbound [28]: 0.028; EC50 [29]: 904 nM; Efficacy [18]: 63.5%; Emax [30]: 37.1%; EC50 ([31]; read-out: EC50): 4.9 nM

Q: Which Activity [32] does the source give for C[C@@H](NC(=O)c1ccc(C#Cc2ccccn2)cn1)C(C)(C)O here?
A: Active

Q: What about the fold change (FC) [33] of the same compound?
A: 1.7

Q: What about the Activity [9] of the same compound?
A: Not Active

Q: And the Efficacy [18]?
A: 57.5%

Q: And the EC50 ([31]; read-out: EC50)?
A: 41.3 nM

Q: And the EC50 ([31]; read-out: pEC50 (converted))?
A: 93.3 nM
